sPLA2-III inh: human group III sPLA2 inhibitors, primary screen, biochemical, QFRET, BODIPY PC-A2 liposome substrate; Group 3 secretory phospholipase A2 (Homo sapiens), Q9NZ20; QFRET BODIPY PC-A2 liposome hydrolysis, fluorescence; inhibition, % at 12.2 µM; 0.56% of 370,000 active; AID 743126, 2013;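 active = inhibition above mean plus 3 SD of compounds lying within the high and low control bounds, cut at about 19% in these data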;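 also: 0% = median of test compound wells and 100% = no enzyme DMSO wells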
Target sequence (Q9NZ20 whole entry, looked up): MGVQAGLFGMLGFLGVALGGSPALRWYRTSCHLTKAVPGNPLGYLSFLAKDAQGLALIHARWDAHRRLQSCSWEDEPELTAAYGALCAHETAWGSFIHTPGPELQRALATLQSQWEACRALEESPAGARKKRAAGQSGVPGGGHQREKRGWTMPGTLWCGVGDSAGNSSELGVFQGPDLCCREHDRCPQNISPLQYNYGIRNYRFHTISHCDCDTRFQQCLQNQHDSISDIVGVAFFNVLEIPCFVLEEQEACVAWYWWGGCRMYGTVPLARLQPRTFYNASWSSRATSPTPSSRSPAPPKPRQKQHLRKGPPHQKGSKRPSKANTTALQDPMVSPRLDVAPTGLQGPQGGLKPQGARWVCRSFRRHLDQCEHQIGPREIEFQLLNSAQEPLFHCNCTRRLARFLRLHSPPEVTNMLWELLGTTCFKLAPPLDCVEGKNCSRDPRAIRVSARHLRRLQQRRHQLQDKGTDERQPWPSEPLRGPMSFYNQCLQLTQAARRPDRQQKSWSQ
MC4R antag cAMP: MC4R antagonists of cAMP signaling, primary screen, cell-based, TR-FRET, antagonist arm of biased-ligand search; Melanocortin receptor 4 (Homo sapiens), P32245; inhibition, % at 6.5 µM; 0.48% of 360,000 active; MC4R-expressing cells, MTII-stimulated cAMP, LANCE TR-FRET;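 active = inhibition above its plate's cutoff, the mean of tested wells on that plate plus 3 SD, cut at about 29% in these data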;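 also: 0% = Melanotan II alone and 100% = Melanotan II plus saturating MCL0020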
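System – human MC4R-expressing U2OS cells · Also added – Melanotan II · Dosing – one concentration, 6.5 µM nominal · Timing – 30-min compound, 1-h challenge, 1-h detection, room temperature · Measured by – Eu-cAMP/anti-cAMP TR-FRET, emission 671 nm · Replicates – singlicate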
A1 inh: caspase 3/7 activation in MEF A1-2A-BIM cells, primary screen, A1 inhibitor project, cell-based, luminescence, HTS; Caspase-Glo 3/7 luminescence, 3 h; percent of clofoctol response, vehicle zero; 0.066% of 330,000 active; caspase activation, % (concentration not given with the values); AID 2462, 2010;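 active = over half of replicate activation scores above 10%, or exactly half above 10 with the replicate mean above 10; inconclusive = replicate mean below 10 yet half the replicates above 10; inactive = over half of replicates below 10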
MC4R ag barr: MC4R agonists recruiting beta-arrestin, primary screen, cell-based, luminescence, agonist arm of biased-ligand search; U2OS MC4R beta-arrestin complementation; percent of melanotan II response, DMSO zero; activation, % at 8.9 µM; 0.98% of 360,000 active; AID 540308, 2011;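 active = activation above a per-plate cutoff, the mean activation of sample wells on that plate plus 3 SD, cut at about 8% in these data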
NTR1 agonist: agonists of human NTR1, primary screen, imaging, U2OS cells, beta-arrestin-GFP, high content | Neurotensin receptor type 1 (Homo sapiens), P30989 | NTR1-U2OS beta-arrestin-GFP spot imaging, agonist mode | activation, % at 20 µM | 0.17% of 330,000 active;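 active = activation at or above 40% of the spot to cytoplasm intensity ratio, with at least 20 cells analyzed; inconclusive = wells under 20 cells, flagged as cytotoxic or low count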;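 also: 0% = DMSO without peptide and 100% = 100 nM NTR1 peptide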
Exocytosis inh: LAMP-1 surface exposure blockers, TALL-104 cells – cell-based, flow cytometry, MLPCN library, primary screen; inhibition, % at 10 µM; AID 651702, 2012; TALL-104 LAMP-1 surface exposure; cells stimulated with thapsigargin and PMA; 0.66% of 360,000 active;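 active = inhibition above about 55%, limit read from the data; inconclusive = no clear call, values can overlap the other calls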
hGIII sPLA2 conf: human group III sPLA2 inhibitors, confirmation, biochemical, QFRET, triplicate; shares compounds with sPLA2-III inh; recombinant hGIII-sPLA2, BODIPY PC-A2 QFRET fluorescence; inhibition, % at 12.2 µM; 34% of 2,000 active;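 active = mean inhibition across triplicates above the hit cutoff set in the earlier primary screen, cut at about 19% in these data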;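 also: 0% = enzyme with DMSO and 100% = DMSO wells lacking enzyme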
BODIPY interf: 535nm fluorescence optical interference, confirmation, artefact control for HGIII-sPLA2 inhibitor project, biochemical, QFRET; shares compounds with sPLA2-III inh; BODIPY FL product fluorescence interference; inhibition, % at 12.2 µM; 8.5% of 2,000 active; AID 743282, 2014;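 active = average inhibition above the solvent-only control mean plus 3 SD, cut at about 6% in these data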;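 also: 0% = DMSO with substrate plus product and 100% = DMSO with substrate alone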
535nm interf DR: 535nm fluorescence optical interference, dose response, artefact control for HGIII-sPLA2 inhibitor project, biochemical, QFRET. IC50, µM. shares compounds with sPLA2-III inh. AID 743455, 2014. 240 tested, under 10 active. BODIPY FL product fluorescence interference, cell-free;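 active = IC50 at or below 10 µM; inactive = IC50 above 10 µM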
* hit, by the source's call; ? = inconclusive; · = not tested or not shown. This is a sample that favours compounds with a hit; in the whole collection about 2.5% have one here.

SMILES	sPLA2-III inh	MC4R antag cAMP	A1 inh	MC4R ag barr	NTR1 agonist	Exocytosis inh	hGIII sPLA2 conf	BODIPY interf	others
COc1ccc(C2CC(c3ccccc3)=NN2S(=O)(=O)c2ccccc2)cc1 (stereo unspecified)	1	-7	0	0	-1	7	·	·
C=CS(=O)(=O)N(Cc1ccc(C)cc1)[C@@H](CO)C(=O)OC	5	·	·	·	·	·	·	·
CN(c1ccccc1)c1nc(N)c([N+](=O)[O-])c(NCc2ccccc2)n1	-1	-2	0	2	19	2	·	·
O=C(Nc1ccc(Cl)cc1Cl)NC1CCN(S(=O)(=O)c2ccc(F)cc2)CC1	21*	2	0	2	19	11	-26	-3
C/C(=N\NC(=S)NCC(C)(C)C)c1cc(F)cc(F)c1O	33*	0	1	5	6	4	43*	0	535nm interf DR=>122
CC(CCl)n1c(=O)c2ccccc2n1C(=O)c1ccccc1 (stereo unspecified)	24*	·	·	·	·	-4	4	-10
COc1ccc(NC(=O)N(C)C[C@H]2OCCCC[C@H](C)Oc3ccc(NC(=O)Nc4cccc5ccccc45)cc3C(=O)N([C@@H](C)CO)C[C@H]2C)cc1	-20	·	·	·	·	·	·	·
O=C(CNS(=O)(=O)c1ccc(F)cc1)N1CCN(c2ccccn2)CC1	9	·	·	·	·	·	·	·
COc1ccc(CN(C)S(=O)(=O)c2nnc(NC(=O)c3ccccc3OC)s2)cc1OC	-4	2	-1	0	2	?	·	·
CCOC(=O)C(=C1Nc2ccccc2N1)n1c(-c2cnccn2)nc2ccccc21	-5	·	·	·	·	-3	·	·
COC(=O)c1cnn(-c2ccc(F)cc2F)c1/C=N/NC(=S)Nc1ccccc1	22*	·	·	·	·	·	20*	0
COc1ccc(-n2c(SCC(=O)NNC(=S)Nc3ccc(C)cc3)nnc2-c2ccccc2)cc1	31*	·	·	·	·	·	18	-3
Cc1scc(C(=O)NNC(=S)NC(C)c2ccccc2)c1C (stereo unspecified)	30*	11	0	-1	-1	-5	18	5
C[C@@]12C[C@@H]3C(=O)N(Cc4ccccc4)CC(=O)N3[C@@H]1N(S(=O)(=O)c1ccccc1)c1ccccc12	-2	·	·	·	·	·	·	·
Cc1ccccc1OCC(=O)NNC(=S)NC(=O)c1ccccc1[N+](=O)[O-]	23*	-18	-2	-3	1	0	28*	-4	535nm interf DR=>122
COC(=O)c1cc(C(=O)Nc2nc3ccccc3[nH]2)cc([N+](=O)[O-])c1	29*	10	-1	-1	4	-2	15	7.0*
CC1CCN(S(=O)(=O)c2ccc(NC(=O)c3ccncc3)cc2)CC1	-2	1	-1	-2	-1	-4	·	·
CCC(C)[C@@H](C(=O)NCC1CCC(C(=O)O)CC1)n1nnc2ccccc2c1=O (stereo partly specified)	20*	16	3	0	1	-2	2	-4
COc1ccc(S[C@]2(C(=O)N3CCCC3)CC(=O)N(C(=O)C3CC3)[C@@H]2c2ccc(OC)cc2)cc1	6	·	·	·	·	·	·	·
CN(C(=O)c1ccccc1OCC(=O)Nc1ccc(Br)cc1)c1ccccc1	-5	·	·	·	·	·	·	·
COC(=O)[C@]12C[C@H](CC(=O)NCc3ccc(C)o3)C(=O)N(Cc3ccccc3)C1=C[C@H](C1CCCC1)O[C@@H]2C	-14	·	·	·	·	·	·	·
CCC(Nc1ccc(OC)cc1)C(=O)N/N=C/c1ccc([N+](=O)[O-])cc1 (stereo unspecified)	20*	-8	0	-2	1	0	16	-5
CCCOC(=O)CCCCC1SCC(NC(=O)OC)C1NC(=O)OC (stereo unspecified)	20*	1	1	0	0	-2	-2	-9
COC(=O)c1cccc(Nc2nc(-c3cccnc3)nc3ccccc23)c1	-8	9	0	-1	2	32	·	·
Cc1ccc(NC(=S)NNC(=O)CSc2nc3ccccc3c(=O)n2-c2ccc(Cl)cc2)cc1	29*	·	·	·	·	·	24*	2
SMILES	sPLA2-III inh	MC4R antag cAMP	A1 inh	MC4R ag barr	NTR1 agonist	Exocytosis inh	hGIII sPLA2 conf	BODIPY interf	others
CSCCC(NS(=O)(=O)c1ccccc1)C(=O)OC(C)C(=O)Nc1ccc(Cl)cn1 (stereo unspecified)	3	17	-1	-2	-1	-4	·	·
CCOc1ccc(C(=O)Nc2cccc(NC(=O)c3cccs3)c2)cc1[N+](=O)[O-]	-11	20	·	-3	·	5	·	·
COc1ccc2c(c1)CCC/C2=N\NC(=O)c1ccoc1C	21*	12	-1	-2	·	-6	12	-5
O=C(CCCOc1ccc(Cl)cc1Cl)Nc1ncccn1	-3	5	?	-1	1	-9	·	·
CCC(=O)NC(c1ccc(C)cc1)c1ccc2cccnc2c1O (stereo unspecified)	21*	19	1	-3	1	9	16	-12
C[N+]1(CC2COC3(CCCCC3)O2)CCCC1 (stereo unspecified)	24*	-2	0	0	-2	0	-2	-3
COc1cc(/C=N/NC(=O)c2ccc3c(c2)OCCO3)cc(Br)c1O	20*	-3	·	-3	13	-2	11	-3
Cc1ccc(S(=O)(=O)Nc2ccc(C(=O)NCc3cccnc3)cc2)cc1	-3	-3	1	-3	1	-3	·	·
CO/N=C(\CS(=O)(=O)Cc1ccc(OC)cc1)c1ccc(Cl)cc1	5	-2	1	8	-1	0	·	·
COc1cc(C(=O)NNC(=S)NC(=O)c2ccc(Cl)cc2)cc(OC)c1OC	26*	-6	0	-4	2	7	30*	-24	535nm interf DR=>122
O=C(CC1CCCC1)N[C@H](C(=O)N1CCC[C@H]1C(=O)NCCc1ccccc1Cl)c1ccccc1	6	·	·	·	·	·	·	·
